Converted amounts (≈) assume the structure as drawn. The source made the active and inactive calls. The rule behind the calls is not given here.
What was measured:
[1] = system: HT-29; assay: Antiproliferative activity against human HT-29 cells after 3 days by MTT assay; format: functional, cell-based; settings: HT-29, 72 h
In short: (§1)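 MTT dye reduction. 3×10^3 BAE cells (collagenase-isolated) or 5×10^3 HT-29 cells per well in DMEM with 10% FBS, exposed to serial dilutions for 3 days at 37 °C, 5% CO2. MTT (5 mg/ml in PBS) added for 4 h, formazan dissolved in 0.04 N HCl/2-propanol, absorbance at 550 nm. Triplicate; IC50 is the concentration giving 50% survival. Compounds from 10 mg/mL DMSO stocks.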

[2] = Antiangiogenic activity against BAEC assessed as inhibition of tube formation after 7 hrs by matrigel assay; format: functional; settings: Bos taurus
In short: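 Wells coated with Matrigel (about 10.5 mg/mL), polymerized at least 30 min at 37 °C. 5×10^4 BAE cells seeded in DMEM with a range of compound concentrations. Incubated 7 h at 37 °C, 5% CO2, then viewed and photographed at 200×. Two observers scored tube formation. Value is the minimal concentration inhibiting differentiation.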

[3] = Antiproliferative activity against BAEC after 3 days by MTT assay; format: functional; settings: Bos taurus, 72 h; in short: as §1
[4] = system: HT-29; assay: Inhibition of VEGF protein production in human HT-29 cells at 10 ug/mL after 72 hrs by ELISA relative to control; values are per cent of control; settings: HT-29, 72 h
[5] = system: HT-29; assay: Inhibition of VEGF mRNA expression in human HT-29 cells at 10 ug/mL after 48 hrs by RT-PCR analysis relative to control; values are per cent of control; settings: HT-29, 48 h
[6] = system: HT-29; assay: Inhibition of VEGF protein production in human HT-29 cells at 20 ug/mL after 72 hrs by ELISA relative to control; values are per cent of control; settings: HT-29, 72 h
[7] = system: HT-29; assay: Inhibition of VEGF mRNA expression in human HT-29 cells at 20 ug/mL after 48 hrs by RT-PCR analysis relative to control; values are per cent of control; settings: HT-29, 48 h
[8] = system: HT-29; assay: Inhibition of VEGF protein production in human HT-29 cells at 10 ug/mL after 72 hrs by ELISA relative to control; format: functional
In short: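 HT-29 cells at 70–80% confluence were serum-starved 24 h, then treated 72 h with compound in DMSO. VEGF secreted into culture supernatants was measured by human VEGF ELISA kit in ng/mL and compared with untreated and DMSO controls. At least three measurements per condition; mean ± SEM; one-sample t-tests.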

Row | IC50 [1] [µM] | MIC [2] [µM] | SMILES | IC50 [3] [µM] | level, % of control at 10 µg/mL [4] [%] | level, % of control at 10 µg/mL [5] [%] | level, % of control at 20 µg/mL [6] [%] | level, % of control at 20 µg/mL [7] [%] | inhibition [8]
1 | 127 | 32 (≈ 6.28 µg/mL) | Oc1cccc(/C=C/c2ccccc2)c1 [(E)-3-STILBENOL] | 91.7 | – | – | – | – | –
2 | 55 | 53 (≈ 12.5 µg/mL) | C=CCOc1ccccc1/C=C/c1ccccc1 | 313 | 41 | 50 | – | – | –
3 | 112 | 32 (≈ 6.28 µg/mL) | Oc1ccccc1/C=C/c1ccccc1 | 107 | 41 | 91 | – | – | –
4 | 110 | 54.8 (≈ 12.5 µg/mL) | Oc1ccc(/C=C/c2cc(O)cc(O)c2)cc1 [RESVERATROL] | 48 | – | – | 65 | 86 | –
5 | 26 | 475 (≈ 99.9 µg/mL) | COc1ccc(/C=C/c2ccccc2)cc1 | 418 | – | – | – | – | –
6 | 23 | 106 (≈ 25 µg/mL) | C=CCOc1ccc(/C=C/c2ccccc2)cc1 | > 400 | – | – | – | – | –
7 | 42.8 | 59.5 (≈ 12.5 µg/mL) | COc1ccccc1/C=C/c1ccccc1 | 152 | – | 70 | – | – | Active
8 | 34.6 | 32 (≈ 6.28 µg/mL) | Oc1ccc(/C=C/c2ccccc2)cc1 [(E)-4-STYRYLPHENOL] | 33.6 | – | – | – | – | –
